# Screens (PubChem BioAssay)
# DAX1 inh-1 – DAX1 (NR0B1) inhibitors on StAR promoter, primary screen, cell-based, luminescence, SF-1 (NR5A1), full-length DAX-1; HEK293T StAR-luciferase reporter, SF-1/DAX-1 repression relief; 370,000 compounds, 1.1% hits; inhibition, % at 6.8 µM;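 active = inhibition above the mean over all tested compounds plus 3 SD, cut at about 3.6% in these data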;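 also: 0% = DAX-1 cells with DMSO and 100% = cells lacking DAX-1 with DMSO; higher inhibition means more luminescence from relief of DAX-1 repression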
# DAX1 inh-2 – DAX1 (NR0B1) inhibitors, primary screen, cell-based, HEK293, Gal4-DAX1, luciferase luminescence | inhibition, % at 6.75 µM | AID 504766, 2011 | HEK293 Gal4-DAX1 luciferase reporter | 340,000 compounds, 0.99% hits;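 active = inhibition above the mean over all tested compounds plus 3 SD, cut at about 4.2% in these data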;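 also: 0% = DAX1-transfected cells with DMSO and 100% = empty-vector control cells with DMSO; inhibition shows as a rise in luminescence from relieved DAX1 repression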
# Target sequence (P51843 207-470 limits assumed): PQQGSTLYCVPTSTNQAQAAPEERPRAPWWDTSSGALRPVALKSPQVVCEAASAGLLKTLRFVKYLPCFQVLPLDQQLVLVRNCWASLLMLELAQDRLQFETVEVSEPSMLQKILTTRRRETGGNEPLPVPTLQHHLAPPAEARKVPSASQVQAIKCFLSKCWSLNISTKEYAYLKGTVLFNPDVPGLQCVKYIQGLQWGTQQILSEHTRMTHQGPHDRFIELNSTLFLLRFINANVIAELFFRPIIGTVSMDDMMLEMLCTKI
# GASC-1 inh – inhibitors of GASC-1 histone demethylase, primary screen, biochemical, fluorescence, DELFIA europium | GST-JMJD2C(1-420) H3K9me3 demethylation | inhibition, % at 2.35 µM | 330,000 compounds, 0.069% hits | AID 2099, 2009;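 active = more than half of a compound's replicate wells show inhibition beyond 50%, single wells judged on their own value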;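 also: signal counts dimethyl H3K9 product captured on neutravidin plate; 0% = median of DMSO wells and 100% = 0.3 times that DMSO median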
# NR2E3 ag-1 – NR2E3 agonists in two-hybrid cells, primary screen, cell-based, luminescence, CHO-S, Gal4-NCOR/VP16-NR2E3; Photoreceptor-specific nuclear receptor (Homo sapiens), Q9Y5X4; luciferase; inhibition of corepressor binding, % at 3.98 µM; 360,000 compounds, 0.35% hits; AID 602229, 2012;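 active = inhibition above the mean of all tested compounds plus 3 SD, cut at about 70% in these data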;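 also: 0% = DMSO with NR2E3 transfected cells and 100% = cells lacking NR2E3 construct; higher means lower luciferase signal from less NR2E3 corepressor binding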
# Target sequence (Q9Y5X4 whole entry, looked up, the tested form may be a part): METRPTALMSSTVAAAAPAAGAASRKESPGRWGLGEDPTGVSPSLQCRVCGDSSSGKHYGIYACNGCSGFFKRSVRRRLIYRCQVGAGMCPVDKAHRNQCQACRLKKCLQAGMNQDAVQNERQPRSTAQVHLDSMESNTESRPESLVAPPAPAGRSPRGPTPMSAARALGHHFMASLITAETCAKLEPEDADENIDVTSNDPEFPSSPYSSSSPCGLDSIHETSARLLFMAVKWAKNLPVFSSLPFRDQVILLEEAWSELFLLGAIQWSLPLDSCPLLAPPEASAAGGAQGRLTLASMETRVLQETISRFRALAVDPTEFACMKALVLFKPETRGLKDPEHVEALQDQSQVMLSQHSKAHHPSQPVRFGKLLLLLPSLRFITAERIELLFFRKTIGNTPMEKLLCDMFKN
# SMARCA2 activ – SMARCA2 (BRM) function activators, primary screen, cell-based, luminescence, high throughput. MG213 cells, MMTV-luciferase reporter, dexamethasone, overnight. activation, % at 9.1 µM. 370,000 compounds, 1% hits; in the data active = activation above about 7.8%;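 also: 0% = vehicle wells and 100% = reference activator wells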
# NR2E3 ag-2 – inhibitors of NR2E3-RetCOR corepressor binding, primary screen, NR2E3 agonist project, biochemical, TR-FRET, GST-NR2E3, biotin-RetCOR; inhibition of corepressor binding, % at 4.78 µM; 320,000 compounds, 0.12% hits; Photoreceptor-specific nuclear receptor (Homo sapiens), Q9Y5X4; AID 2300, 2010; 1536-well;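 active = percent inhibition above the cutoff of mean plus 3 SD of all tested compounds, set per screening campaign, cut at about 20% in these data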;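 also: 0% = DMSO wells and 100% = biotin wells as full block of FRET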
#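 Test system: GST-NR2E3 and biotin-RetCOR proteins | Quantity: 1.35 nM GST-tagged NR2E3 final | Medium: Tris pH 7.5 | Also added: 7 nM biotin-RetCOR | Dosing: Compound at 4.8 µM, single dose | Timing: 5 h at 4 °C | Detection: Time-resolved FRET | Read-out basis: Percent inhibition | Benchmarks: Biotin wells as high control, 0.6% DMSO wells as low control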
# NR2E3 ag conf – NR2E3 agonist confirmation in cells, cell-based, luminescence, CHO-S two-hybrid. shares compounds with NR2E3 ag-1. CHO-S mammalian two-hybrid NR2E3-NCOR, luciferase luminescence. inhibition, % at 3.98 µM. 2,300 compounds, 51% hits. AID 624378, 2012;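 active = average inhibition above a cutoff equal to the mean inhibition of all tested compounds plus one SD, cut at about 70% in these data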;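 also: 0% = DMSO in NR2E3 cells and 100% = DMSO in cells lacking NR2E3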
# GAL4-VP16 luc – GAL4-VP16 reporter modulators, confirmation, counter-screen for NR2E3 agonist project, cell-based, luminescence, CHO-S, high throughput; inhibition, % at 3.98 µM; CHO-S GAL4-VP16 luciferase reporter; AID 624379, 2012; 2,300 compounds, 29% hits; shares compounds with NR2E3 ag-1;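 active = mean inhibition above a cutoff equal to the average over all tested compounds plus one standard deviation, cut at about 70% in these data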;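 also: luciferase from a UAS reporter driven by GAL4-VP16 transactivation; 0% = DMSO with VP16-transfected cells and 100% = DMSO with cells lacking VP16; higher means less reporter light so more repression of VP16 activity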
# Numbers without * were called inactive; x = no result shown. The list is not random: actives were taken first. Their share in the collection is about 3.2%.
SMILES,DAX1 inh-1,DAX1 inh-2,GASC-1 inh,NR2E3 ag-1,SMARCA2 activ,NR2E3 ag-2,NR2E3 ag conf,GAL4-VP16 luc
Cn1nc(C(=O)Nc2ccc(S(=O)(=O)N3CCCC3)cc2)ccc1=O,-1,0,3,-7,-3,-2,x,x
Cc1ccc(C)c(NC(=O)c2ccccc2NS(=O)(=O)c2cc([N+](=O)[O-])ccc2C)c1,-1,0,7,85*,-7,1,99*,89*
Cc1ccc([C@@H]2CC=C(C(=O)O)[C@H](c3ccc(Br)cc3)N2S(=O)(=O)c2ccccc2C)cc1,0,0,x,64,-1,x,16,3
O=C(CSc1ncnc2scc(-c3ccc(Cl)cc3)c12)Nc1ccccc1-c1ccccc1,-1,x,x,x,-6,x,x,x
COc1cccc(NC(=O)C2CC2(c2cccc(OC)c2)c2cccc(OC)c2)c1 (stereo not given),0,-2,-10,-18,-2,0,x,x
C/C=C(/C)C(=O)OC1CC(C)(C)C[C@H]2C3=CC[C@@H]4[C@@]5(C)CCC(O[C@@H]6O[C@@H](C(=O)O)[C@@H](O)C(O[C@@H]7OC[C@H](O)[C@@H](O)[C@@H]7O[C@@H]7OC(CO)C(O)[C@@H](O)[C@@H]7O)C6O[C@@H]6OC(CO)C(O)C(O)C6O)[C@@](C)(CO)[C@@H]5CC[C@]4(C)[C@]3(C)CC(O)[C@@]12CO (stereo not given in full),x,0,-8,48,x,x,40,17
CN(C)CCNC(=O)c1cc2c(=O)n(C)c3ccccc3c2n1C,0,4,-9,4,4,4,x,x
O=c1oc2ccc(Cl)cc2nc1/C=C(\O)c1cccs1,2,3,8,-125,5,1,x,x
Cc1ccc(OCC(=O)Nc2ccc3c(c2)OCCO3)cc1C,-2,2,9,50,-4,0,24,13
COc1ccc(-c2nn(-c3ccccc3)cc2/C=N/O)cc1OC,0,-1,1,60,-3,-2,38,11
CCOC(=O)CSc1nc(-c2ccccn2)ncc1OC,-1,0,6,-14,-2,-4,x,x
C/C(=C/c1c[n+](Cc2ccc3c(c2)OCO3)c(N)[nH]1)Cn1[nH]c(=O)n(-c2ccccc2)c1=O,-1,x,x,x,-3,x,x,x
COc1ccccc1CNc1nc(NCc2ccccc2SC)c2sccc2n1,-3,x,x,80*,-11,x,85*,70
CC(=O)CC[C@@H]1CC[C@]2(CCCN(C(=O)c3ccno3)C2)O1,0,x,x,x,-1,x,x,x
Cc1ccnc(NC(=O)c2ccc(S(=O)(=O)N3CCCCC3)cc2)c1,0,1,13,-34,-1,-2,x,x
CCOCCCNC(=O)CSCc1nc(-c2ccc(SC)cc2)oc1C,0,-1,1,81*,0,2,81*,81*
CC(C)=CCC/C(C)=C/CNCC(=O)N1c2ccccc2[C@]2(C)C[C@@H]3C(=O)N(C/C=C(\C)CCC=C(C)C)CC(=O)N3[C@H]12,1,x,x,x,-3,x,x,x
Cc1c(C(=O)N2CCCCC2)oc2ccc(S(=O)(=O)N3CC(C)CC(C)C3)cc12 (stereo not given),x,-2,2,77*,x,-6,73*,63
CCC(C)(C)C(=O)O[C@H]1C[C@@H](C)C=C2C=C[C@H](C)[C@H](CC[C@@H]3C[C@@H](O)CC(=O)O3)[C@H]21,1,-1,1,56,3,0,86*,27
CCOC(=O)N1CCN(C(=O)C[C@H]2C[C@@]3(C(=O)OC)C(=C[C@H](C(C)(C)C)O[C@@H]3C)N(CCc3ccc(OC)c(OC)c3)C2=O)CC1,0,x,x,x,-2,x,x,x
COc1ccc(S(=O)(=O)N2CCN(c3ccc(C)cc3C)CC2)cc1OC,-1,1,-5,53,-1,0,74*,57
O=C(CSc1nnc(-c2cccs2)o1)Nc1cc(Cl)cc(Cl)c1,1,x,x,x,0,x,x,x
CCc1ccc(S(=O)(=O)/N=C2\C=C(Nc3ccc(O)cc3)C(=O)c3ccccc32)cc1,x,-5,-13,113*,x,-6,100*,100*
O=C(Nc1ccc(S(=O)(=O)Nc2ccccc2)cc1)C1COc2ccccc2O1 (stereo not given),-1,-2,7,-4,-3,4,x,x
O=S1(=O)c2ccc(N3CCCC3)cc2Oc2ccccc2CN1Cc1cn(Cc2ccc(Cl)cc2)nn1,0,x,x,x,-3,x,x,x
SMILES,DAX1 inh-1,DAX1 inh-2,GASC-1 inh,NR2E3 ag-1,SMARCA2 activ,NR2E3 ag-2,NR2E3 ag conf,GAL4-VP16 luc
Cc1ccc(NC(=O)c2ccccc2NS(=O)(=O)c2ccc(F)cc2)cc1S(=O)(=O)N1CCCCC1,-3,-3,-1,89*,-8,1,98*,92*
Cc1ccc2nc(NC(=O)COC(=O)CSc3nc(C)cc(C)n3)sc2c1,1,2,2,-40,1,0,x,x
CC(=O)c1c(C)[nH]c(C(=O)COc2cc(C)ccc2C(C)C)c1C,-2,-4,-3,85*,-3,-1,91*,79*
CCOC(=O)C1=NOC(C(=O)Nc2nccs2)(C(=O)C2CC2)C1 (stereo not given),1,x,x,x,-2,x,x,x
COc1ccc(-n2c(SCC(=O)NCC3CCCO3)nnc2-c2ccncc2)cc1 (stereo not given),0,x,x,x,-1,x,x,x
COc1ccc(OC)c(S(=O)(=O)Nc2ccc(-c3ccc4nnc(C)n4n3)cc2)c1,2,3,-22,25,-1,1,x,x
CC(=NNC(=S)SCc1ccccc1)c1ccccn1,-1,1,x,65,2,x,11,29
COc1cnc(-c2ccccn2)nc1Sc1ccc(Cl)cc1,-1,-2,-12,70,2,1,12,-24
COC(=O)[C@]12C[C@H](CC(=O)NCC34CC5CC(CC(C5)C3)C4)C(=O)N(Cc3ccc(Cl)cc3Cl)C1=C[C@H](C(C)(C)C)O[C@@H]2C,1,x,x,x,-4,x,x,x
O=c1c(Br)ccc(Br)cc1Br,-5,-5,x,71*,-13,x,100*,46
C/C(=N/NC(=O)c1ccc(Br)s1)c1ccncc1,-2,1,0,6,2,1,x,x
